Results taken from ChEMBL document CHEMBL1141787, “Antifungal activity of artemisinin derivatives” (J Nat Prod, 2005).
≈ marks a conversion by molar mass, not a printed value. Calls of active or inactive are those of the source. The calls are words filed in the database; no cut-off is given here.

Tests used:
Type in all cases: functional, organism-based
[1] = system: Cryptococcus neoformans; experiment: Antifungal activity against Cryptococcus neoformans ATCC 90113 by modified NCCLS method
How it was run: (§1)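 Broth microdilution following a modified NCCLS method. The inoculum was a subculture diluted in its incubation broth. Compounds were dissolved in DMSO, serially diluted in normal saline and tested in duplicate, at final concentrations starting at 50 µg/mL. Amphotericin B served as positive control, with media-only blanks. Turbidity was read at 630 nm before and after incubation. Percent growth was plotted against concentration to give IC50/MIC.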

[2] = system: Candida albicans; experiment: Antifungal activity against Candida albicans ATCC 90028 at 50 ug/mL by modified NCCLS method; how it was run: as §1
[3] = system: Cryptococcus neoformans; experiment: Antifungal activity against Cryptococcus neoformans ATCC 90113 at 50 ug/mL by modified NCCLS method; how it was run: as §1
[4] = system: Candida albicans; experiment: Antifungal activity against Candida albicans ATCC 90028 by modified NCCLS method; how it was run: as §1

Compound | IC50 [1] [µg/mL] | Activity [2] | Activity [3] | IC50 [4] [µg/mL] | MIC [4] [µg/mL] | MIC [1] [µg/mL]
C=C1[C@@H](OCCO)O[C@@H]2O[C@]3(C)CC[C@H]4[C@H](C)CC[C@@H]1[C@@]24OO3 | 3 (≈ 9.19 µM) | inactive | inactive |  |  | 
C[C@@H]1[C@H](O)[C@@H](C)/C=C/C=C/C=C/C=C/C=C/C=C/C=C/[C@H](O[C@@H]2O[C@H](C)[C@@H](O)[C@H](N)[C@@H]2O)C[C@@H]2O[C@](O)(C[C@@H](O)C[C@@H](O)[C@H](O)CC[C@@H](O)C[C@@H](O)CC(=O)O[C@H]1C)C[C@H](O)[C@H]2C(=O)O [AMPHOTERICIN B] | 0.35 (≈ 0.379 µM) |  |  | 0.1 (≈ 0.108 µM) | 0.15 (≈ 0.162 µM) | 0.625 (≈ 0.676 µM)
C=C1C(=O)O[C@@H]2OC3(C)CC[C@H]4[C@H](C)CC[C@@H]1[C@@]24OO3 (single isomer, unassigned) [ARTEMISITENE] | 0.045 (≈ 0.161 µM) | inactive | inactive |  |  | 
CCO[C@@H]1O[C@@H]2O[C@]3(C)CC[C@H]4[C@H](C)CC[C@@H]([C@H]1C)[C@@]24OO3 [ALPHA-ARTEETHER] | 0.045 (≈ 0.144 µM) | inactive |  | 3 (≈ 9.6 µM) |  | 1.56 (≈ 4.99 µM)
C[C@H]1[C@@H](O[C@H]2CC[C@@H](O)CC2)O[C@@H]2O[C@]3(C)CC[C@H]4[C@H](C)CC[C@@H]1[C@@]24OO3 | 0.9 (≈ 2.35 µM) | inactive | inactive |  |  | 
C[C@H]1[C@@H](OCCCCO)O[C@@H]2O[C@]3(C)CC[C@H]4[C@H](C)CC[C@@H]1[C@@]24OO3 | 0.6 (≈ 1.68 µM) | inactive | inactive |  |  | 
CO[C@H]1O[C@@H]2OC3(C)CC[C@H]4[C@H](C)CC[C@@H]([C@H]1C)[C@@]24OO3 (single isomer, unassigned) [ARTEMETHER] | 0.6 (≈ 2.01 µM) | inactive |  |  |  | 25 (≈ 83.8 µM)
CC1=CO[C@@H]2O[C@]3(C)CC[C@H]4[C@H](C)CC[C@@H]1[C@@]24OO3 [ANHYDRODIHYDROARTEMISININ] | 0.045 (≈ 0.169 µM) |  |  | 7 (≈ 26.3 µM) | 50 (≈ 188 µM) | 0.195 (≈ 0.732 µM)
CO[C@@H]1O[C@@H]2O[C@]3(C)CC[C@H]4[C@H](C)CC[C@@H]([C@H]1C)[C@@]24OO3 | 1.5 (≈ 5.03 µM) | inactive | inactive |  |  | 
CC1=CO[C@@H]2O[C@]3(C)CC[C@H]4[C@H](C)CC[C@@H]1[C@@]24O3 | 6 (≈ 24 µM) | inactive | inactive | 30 (≈ 120 µM) |  | 
CCO[C@H]1O[C@@H]2O[C@@]3(C)CC[C@H]4[C@H](C)CC[C@@H]([C@H]1C)[C@@]24OO3 [ARTEMOTIL] | 0.085 (≈ 0.272 µM) |  |  | 15 (≈ 48 µM) | 50 (≈ 160 µM) | 3.13 (≈ 10 µM)
C[C@H]1[C@@H](Oc2ccc(O)cc2)O[C@@H]2O[C@]3(C)CC[C@H]4[C@H](C)CC[C@@H]1[C@@]24OO3 | 0.087 (≈ 0.231 µM) | inactive | inactive |  |  | 
C[C@H]1[C@@H](Oc2ccc(S)cc2)O[C@@H]2O[C@]3(C)CC[C@H]4[C@H](C)CC[C@@H]1[C@@]24OO3 | 0.31 (≈ 0.79 µM) | inactive | inactive |  |  | 
C[C@@H]1CC[C@H]2[C@@H](C)C(=O)O[C@@H]3O[C@@]4(C)CC[C@@H]1[C@]32OO4 [ARTEMISININ] | 2 (≈ 7.08 µM) |  |  | 8 (≈ 28.3 µM) | 50 (≈ 177 µM) | 50 (≈ 177 µM)
C[C@H]1[C@@H](O)O[C@@H]2OC3(C)CC[C@H]4[C@H](C)CC[C@@H]1[C@@]24OO3 (single isomer, unassigned) [ARTENIMOL] | 0.09 (≈ 0.317 µM) | inactive |  | 9 (≈ 31.7 µM) |  | 12.5 (≈ 44 µM)
C[C@H]1[C@@H](O[C@H]2CC[C@H](O)CC2)O[C@@H]2O[C@]3(C)CC[C@H]4[C@H](C)CC[C@@H]1[C@@]24OO3 | 1 (≈ 2.61 µM) | inactive | inactive |  |  | 
